Measurements from ChEMBL document CHEMBL2163224, “In silico discovery of a compound with nanomolar affinity to antithrombin causing partial activation and increased heparin affinity” (J Med Chem, 2012).
Active and inactive are the calls of the source. No cut-off for these calls is given here.

What was measured:
[1] = Binding affinity to purified human antithrombin at 64 uM by isothermal titration calorimetry
[2] = Binding affinity to purified human antithrombin at 64 uM in presence of 37 uM d-myo-inositol 3,4,5,6-tetrakisphosphate by isothermal titration calorimetry
[3] = organism: Homo sapiens; test: Activation of purified human antithrombin-mediated inhibition of factor 10a assessed as second order association rate constant for chromogenic substrate hydrolysis by microplate reader based assay
[4] = organism: Homo sapiens; test: Activation of antithrombin in healthy human plasma assessed as inhibition of S-2238 hydrolysis at 148 uM incubated for 5 mins in presence of mouse Py-4-1 cells; format: cell-free; set-up: scale not given: the % may be the effect or the level left
[5] = organism: Homo sapiens; test: Activation of purified human antithrombin-low affinity heparin interaction assessed as antithrombin-mediated inhibition of factor 10a by measuring as second order association rate constant for chromogenic substrate hydrolysis at 1 uM by microplate reader based assay
[6] = organism: Homo sapiens; test: Activation of purified human antithrombin-mediated inhibition of thrombin assessed as second order association rate constant for chromogenic substrate hydrolysis by microplate reader based assay
[7] = organism: Homo sapiens; test: Activation of antithrombin in healthy human plasma assessed as inhibition of S-2238 hydrolysis at 148 uM incubated for 5 mins in presence of 1 uM unfractionated heparin; format: cell-free; set-up: scale not given: the % may be the effect or the level left
[8] = organism: Homo sapiens; test: Activation of antithrombin L99F mutant in type 2 antithrombin deficiency patient plasma assessed as inhibition of S-2238 hydrolysis at 148 uM incubated for 5 mins in presence of mouse Py-4-1 cells (reference value: 33.22 +/- 2.93%); format: cell-free; set-up: scale not given: the % may be the effect or the level left
[9] = organism: Homo sapiens; test: Induction of conformational changes in purified human antithrombin assessed as induction of transition latent conformation up to 14.8 uM at 37 or 42 degC incubated for 2 days in presence of urea by native PAGE
In short: (§1)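 Antithrombin incubated with compound up to 14.8 μM at 37 or 42 °C for 2 days; latent form and polymers assessed by immunoelectrophoresis on 8% (w/v) nondenaturing PAGE with or without 7 M urea.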

[10] = organism: Homo sapiens; test: Activation of antithrombin L99F mutant in type 2 antithrombin deficiency patient plasma assessed as inhibition of S-2238 hydrolysis at 148 uM incubated for 5 mins in presence of 1 uM unfractionated heparin (reference value: 33.22 +/- 2.93%); format: cell-free; set-up: scale not given: the % may be the effect or the level left
[11] = Binding affinity to purified human antithrombin at 128 uM by isothermal titration calorimetry
[12] = organism: Homo sapiens; test: Induction of conformational changes in purified human antithrombin assessed as induction of transition latent conformation up to 14.8 uM at 37 or 42 degC incubated for 2 days in absence of urea by native PAGE; in short: as §1
[13] = organism: Homo sapiens; test: Activation of purified human antithrombin-high affinity heparin interaction assessed as antithrombin-mediated inhibition of factor 10a by measuring as second order association rate constant for chromogenic substrate hydrolysis at 1 uM by microplate reader based assay
[14] = organism: Homo sapiens; test: Induction of conformational changes in purified human antithrombin assessed as induction of antithrombin polymer formation up to 14.8 uM at 37 or 42 degC incubated for 2 days in absence of urea by native PAGE; in short: as §1
[15] = organism: Homo sapiens; test: Activation of purified human antithrombin-low affinity heparin interaction assessed as antithrombin-mediated inhibition of thrombin by measuring as second order association rate constant for chromogenic substrate hydrolysis at 1 uM by microplate reader based assay
[16] = organism: Homo sapiens; test: Induction of conformational changes in purified human antithrombin assessed as induction of antithrombin polymer formation up to 14.8 uM at 37 or 42 degC incubated for 2 days in presence of urea by native PAGE; in short: as §1
[17] = Activation of purified human antithrombin-unfractionated heparin interaction assessed as change in antithrombin intrinsic fluorescence by fluorescence spectrophotometry
In short: (§2)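 Antithrombin intrinsic fluorescence emission at 340 nm titrated with UFH (alone or after antithrombin preincubation with 37 μM compound) at room temperature, I = 0.15, 20 mM NaPO4, 100 mM NaCl, 0.1 mM EDTA, 0.1% PEG 8000, pH 7.4. Each point averaged from 100 readings at 1 s intervals; Kd obtained by data fitting.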

[18] = organism: Homo sapiens; test: Activation of citrullinated human antithrombin-mediated inhibition of factor 10a assessed as chromogenic substrate hydrolysis at 14.8 uM in presence of rabbit skeletal muscle […]; set-up: scale not given: the % may be the effect or the level left
In short: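 Plasma-purified antithrombin (1 mg/mL) incubated with rabbit skeletal muscle PAD IV (50:1 molar ratio antithrombin/PAD) ± 14.8 μM compound in 100 mM Tris-HCl, 5 mM CaCl2, pH 7.4, 37 °C, 15 min; stopped with 50 mM EDTA. Residual anti-FXa activity by chromogenic assay with heparin, bovine FXa, S-2765, A405. Two experiments in triplicate, % of antithrombin alone.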

[19] = organism: Homo sapiens; test: Activation of purified human antithrombin-high affinity heparin interaction assessed as antithrombin-mediated inhibition of thrombin by measuring as second order association rate constant for chromogenic substrate hydrolysis at 1 uM by microplate reader based assay
[20] = molecular target: T1, Antithrombin (Homo sapiens) (UniProt Q15950); test: Activation of purified human antithrombin-unfractionated heparin assessed as change in antithrombin intrinsic fluorescence at 37 uM by fluorescence spectrophotometry relative to untreated heparin control; in short: as §2
T1 sequence (whole entry): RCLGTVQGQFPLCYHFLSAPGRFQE

| Kd [1] [nM] | Kd [2] [nM] | K [3] [M⁻¹ s⁻¹] | Activity [4] [%] | K [5] [M⁻¹ s⁻¹] | K [6] [M⁻¹ s⁻¹] | Activity [7] [%] | Activity [8] [%] | Activity [9] | Activity [10] [%] | Kd [11] [nM] | Activity [12] | K [13] [M⁻¹ s⁻¹] | Activity [14] | K [15] [M⁻¹ s⁻¹] | Activity [16] | Kd [17] [nM] | Activity [18] [%] | K [19] [M⁻¹ s⁻¹] | fold change (FC) [20] | SMILES |
| --- | --- | --- | --- | --- | --- | --- | --- | --- | --- | --- | --- | --- | --- | --- | --- | --- | --- | --- | --- | --- |
| 273 | 18.8 | – | – | – | – | – | – | – | – | – | – | – | – | – | – | – | – | – | – | CO[C@H]1O[C@H](COS(=O)(=O)O)[C@@H](O[C@@H]2O[C@@H](C(=O)O)[C@@H](O[C@H]3O[C@H](COS(=O)(=O)O)[C@@H](O[C@@H]4O[C@H](C(=O)O)[C@@H](O[C@H]5O[C@H](COS(=O)(=O)O)[C@@H](O)[C@H](O)[C@H]5NS(=O)(=O)O)[C@H](O)[C@H]4O)[C@H](OS(=O)(=O)O)[C@H]3NS(=O)(=O)O)[C@H](O)[C@H]2OS(=O)(=O)O)[C@H](O)[C@H]1NS(=O)(=O)O [FONDAPARINUX SODIUM] |
| – | – | 12000 | 101 | 87000 | 23000 | 97.3 | 37.2 | inactive | 40 | 45 | inactive | 2.28e+06 | inactive | 683000 | inactive | 45 | 30 | 3.28e+06 | 2.3 | O=P(O)(O)O[C@@H]1[C@@H](OP(=O)(O)O)[C@H](OP(=O)(O)O)[C@@H](O)[C@@H](O)[C@H]1OP(=O)(O)O |
